Test results: ChEMBL document CHEMBL4411326 (J Med Chem, 2019)
Active and inactive are the calls of the source. The calls are words filed in the database; no cut-off is given here.

Columns and labels:
[1] = Displacement of [3H]-cytisine from alpha4beta2* nAChR in Wistar rat cerebral cortex membranes after 75 mins; type: cell membranes
[2] = molecular target: T1, Neuronal acetylcholine receptor subunit alpha-7 (Rattus norvegicus, UniProt Q05941); experiment: Displacement of [3H]-methyllycaconitine from alpha7* nAChR in rat brain P2 membranes after 2.5 hrs by liquid scintillation spectrometry; type: cell membranes
[3] = organism: Rattus norvegicus; experiment: Selectivity ratio of Ki for alpha7* nAChR in rat brain P2 membranes to Ki for alpha4beta2* nAChR in Wistar rat cerebral cortex membranes; type: cell membranes
[4] = molecular target: Neuronal acetylcholine receptor subunit alpha-7 (Homo sapiens, UniProt P36544); experiment: Agonist activity at human alpha7 nAChR expressed in mouse Neuro2a cells co-expressing chaperone NACHO assessed as increase in intracellular Ca2+ levels in presence of PNU120596 by calcium flux assay; type: cell-based
[5] = molecular target: T1, Neuronal acetylcholine receptor subunit alpha-7; experiment: Agonist activity at rat alpha7 nAChR expressed in Xenopus laevis oocytes after 4 to 5 days at -60 mV holding potential by […] assay; type: cell-based
Outline: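 Two-electrode voltage clamp on defolliculated stage V-VI Xenopus laevis oocytes (collagenase 2 mg/mL, 2 h, 21-24 °C, Ca2+-free Barth's, pH 7.6). Oocytes were injected with 9.2 ng cRNA of human α3+β2 (1:1) or rat α7 plus chaperone NACHO (2:1). Agonist applications were separated by 5 min washout in normal frog Ringer's.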

[6] = test system: SH-SY5Y; experiment: (§1) Agonist activity at nAChR in human SH-SY5Y cells assessed as increase in intracellular Ca2+ levels measured every 2 secs for 3 mins by Fluo4AM-fluorescent dye based assay; type: cell-based
Outline: (§2)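 SH-SY5Y cells (native nAChRs) in DMEM/F12 with 10% FBS were plated at 5000-10000 cells/well and grown 48-72 h. Cells were loaded with Fluo-4 AM (1.824 μM) and probenecid (1.25 mM). Compound was added just before reading; fluorescence at ex/em 485/535 nm. Mean ± SEM of three independent experiments, each with 5-6 measurements.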

[7] = as §1; type: cell-based; settings: 0.05 h; outline: as §2
[8] = molecular target: Neuronal acetylcholine receptor subunit alpha-7 (Rattus norvegicus) (UniProt Q05941); experiment: Displacement of [3H]-methyllycaconitine from alpha7* nAChR in rat brain P2 membranes at 1 uM after 2.5 hrs by liquid scintillation spectrometry relative to control; type: cell membranes
Outline: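 [3H]-Methyllycaconitine binding on rat brain minus cortex, striatum and cerebellum […]. Percent inhibition measured at 1 μM compound. Four independent experiments in duplicate.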

T1 sequence (Q05941 whole entry): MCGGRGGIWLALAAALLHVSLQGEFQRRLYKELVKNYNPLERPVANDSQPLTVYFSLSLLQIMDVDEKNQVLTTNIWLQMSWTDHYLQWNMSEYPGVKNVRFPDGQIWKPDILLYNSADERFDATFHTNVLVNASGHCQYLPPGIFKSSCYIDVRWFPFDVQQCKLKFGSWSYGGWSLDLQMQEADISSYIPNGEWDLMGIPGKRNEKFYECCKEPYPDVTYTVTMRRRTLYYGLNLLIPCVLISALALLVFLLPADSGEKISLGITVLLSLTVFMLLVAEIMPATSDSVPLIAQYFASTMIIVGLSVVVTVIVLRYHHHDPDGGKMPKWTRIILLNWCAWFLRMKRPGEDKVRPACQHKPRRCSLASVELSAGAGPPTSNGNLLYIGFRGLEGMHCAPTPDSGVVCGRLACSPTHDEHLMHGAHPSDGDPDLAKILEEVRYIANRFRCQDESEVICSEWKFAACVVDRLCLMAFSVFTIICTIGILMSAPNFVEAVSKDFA
Chain of Neuronal acetylcholine receptor subunit alpha-7 (Rattus norvegicus) (Q05941 whole entry): as above
Chain of Neuronal acetylcholine receptor subunit alpha-7 (Homo sapiens, UniProt P36544) (P36544 whole entry): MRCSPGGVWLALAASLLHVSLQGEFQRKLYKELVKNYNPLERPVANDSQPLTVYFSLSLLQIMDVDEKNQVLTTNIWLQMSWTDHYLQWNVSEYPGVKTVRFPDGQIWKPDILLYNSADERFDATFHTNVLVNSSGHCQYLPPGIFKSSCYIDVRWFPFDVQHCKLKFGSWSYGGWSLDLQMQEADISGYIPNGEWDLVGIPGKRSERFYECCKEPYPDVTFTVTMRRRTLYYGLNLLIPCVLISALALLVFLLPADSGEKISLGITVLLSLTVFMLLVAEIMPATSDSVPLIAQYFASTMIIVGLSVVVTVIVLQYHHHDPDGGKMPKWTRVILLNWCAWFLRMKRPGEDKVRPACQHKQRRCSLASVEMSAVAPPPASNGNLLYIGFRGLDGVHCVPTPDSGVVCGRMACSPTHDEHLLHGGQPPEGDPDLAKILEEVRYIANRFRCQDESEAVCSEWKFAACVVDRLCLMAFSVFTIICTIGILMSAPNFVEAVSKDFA

**Q.** Which Ki [1] does the source give for `CN[C@@H]1[C@@H]2CC[C@@H](C2)[C@H]1c1ccc(Cl)nc1` here?
**A.** The Ki was 3.12 nM.

**Q.** What about the Ki [2] of the same compound?
**A.** The Ki was 116 nM.

**Q.** What about the Ratio Ki [3] of the same compound?
**A.** The Ratio Ki was 37.

**Q.** For `CN[C@@H]1[C@@H]2CC[C@@H](C2)[C@H]1c1cccnc1`, which Ki [1] is on record?
**A.** Its Ki is 10.2 nM.

**Q.** What about the Ki [2] of the same compound?
**A.** The Ki was 352 nM.

**Q.** What about the EC50 [4] of the same compound?
**A.** The EC50 was 2290 nM.

**Q.** And the EC50 [5]?
**A.** The EC50 was over 10000 nM.

**Q.** And the Activity [6]?
**A.** Its Activity is “inactive”.

**Q.** Which results are given for `CN1CCC[C@H]1c1cccnc1` [NICOTINE]?
**A.** Ki [1]: 2.31 nM; EC50 [7]: 22500 nM

**Q.** Which Ki [1] does the source give for `CN(C)[C@@H]1[C@H]2CC[C@H](C2)[C@H]1c1cccnc1` here?
**A.** Its Ki is 554 nM.

**Q.** And the Ki [2]?
**A.** The Ki was over 1000 nM.

**Q.** What about the inhibition [8] of the same compound?
**A.** Its inhibition is 6%.

**Q.** And the Ratio Ki [3]?
**A.** The Ratio Ki was over 2.

**Q.** For `N[C@@H]1[C@H]2CC[C@H](C2)[C@H]1c1ccc(Cl)nc1`, which Ki [1] is on record?
**A.** The Ki was 28 nM.

**Q.** What about the Ki [2] of the same compound?
**A.** The Ki was 227 nM.

**Q.** With `CN[C@@H]1[C@H]2CC[C@H](C2)[C@H]1c1cccnc1` as the compound, how does the Ki [1] read?
**A.** The Ki was 206 nM.

**Q.** And the Ki [2]?
**A.** The Ki was over 1000 nM.

**Q.** And the inhibition [8]?
**A.** The inhibition was 15%.

**Q.** Which results are given for `N[C@@H]1[C@@H]2CC[C@@H](C2)[C@H]1c1ccc(Cl)nc1`?
**A.** Ki [1]: 1.31 nM; Ki [2]: 10.5 nM; EC50 [4]: 24 nM; EC50 [5]: 2710 nM; EC50 [7]: 220 nM

**Q.** What does the source list for `CN(C)[C@@H]1[C@@H]2CC[C@@H](C2)[C@H]1c1cccnc1`?
**A.** Ki [1]: 59 nM; Ki [2]: > 1000 nM; inhibition [8]: 8%; Ratio Ki [3]: > 17

**Q.** With `N[C@@H]1[C@@H]2CC[C@@H](C2)[C@H]1c1cccnc1` as the compound, how does the Ki [1] read?
**A.** The Ki was 2.11 nM.

**Q.** What about the Ki [2] of the same compound?
**A.** The Ki was 46 nM.

**Q.** And the EC50 [4]?
**A.** Its EC50 is 48 nM.

**Q.** And the EC50 [5]?
**A.** Its EC50 is 5980 nM.

**Q.** And the EC50 [7]?
**A.** The EC50 was 1920 nM.

**Q.** What does the source list for `CN(C)[C@@H]1[C@@H]2CC[C@@H](C2)[C@H]1c1ccc(Cl)nc1`?
**A.** Ki [1]: 43 nM; Ki [2]: > 1000 nM; inhibition [8]: 33%; EC50 [4]: 6450 nM; EC50 [5]: > 10000 nM; Activity [6]: inactive

**Q.** Which results are given for `N[C@@H]1[C@H]2CC[C@H](C2)[C@H]1c1cccnc1`?
**A.** Ki [1]: 166 nM; Ki [2]: > 1000 nM; inhibition [8]: 30%

**Q.** For `CN(C)[C@@H]1[C@H]2CC[C@H](C2)[C@H]1c1ccc(Cl)nc1`, which Ki [1] is on record?
**A.** Its Ki is 294 nM.

**Q.** What about the Ki [2] of the same compound?
**A.** The Ki was over 1000 nM.

**Q.** What about the inhibition [8] of the same compound?
**A.** Its inhibition is 18%.
